Assay results taken from ChEMBL document CHEMBL4261545, “Extraction of antioxidant and antiproliferative ingredients from fruits of Rubus chingii Hu by active tracking guidance” (Medchemcomm, 2017).
In brackets after ≈: the same amount, converted by molar mass. Activity calls are given as the source filed them. The rule behind the calls is not given here.

Key:
[1] = test system: Bel-7402; assay: Cytotoxicity against human Bel7402 cells after 24 hrs by MTT assay; assay type: functional, cell-based
Procedure, shortened: (§1)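 Cells grown in DMEM with 10% heat-inactivated FBS, penicillin and streptomycin at 37 °C, 5% CO2. Seeded 5×10^4 cells per well and treated 24 h after seeding. Samples dissolved in DMSO and diluted in medium, final DMSO under 0.1% (v/v). After 24 h exposure, MTT (0.5 mg mL-1) was added for 4 h at 37 °C and absorbance read at 490 nm. Inhibition % = (1 − ODsample/ODcontrol)×100, run in triplicate.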

[2] = test system: MCF7; assay: Cytotoxicity against human MCF7 cells after 24 hrs by MTT assay; assay type: functional, cell-based; procedure, shortened: as §1
[3] = test system: A549; assay: Cytotoxicity against human A549 cells after 24 hrs by MTT assay; assay type: functional, cell-based; procedure, shortened: as §1
[4] = test system: HepG2; assay: Cytotoxicity against human HepG2 cells after 24 hrs by MTT assay; assay type: functional, cell-based; procedure, shortened: as §1
[5] = test system: A549; assay: Cytotoxicity against human A549 cells assessed as inhibition of cell proliferation at 100 ug/ml after 24 hrs by MTT assay relative to control; assay type: functional
Procedure, shortened: (§2)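 Cells (from the CAS cell bank) were grown in DMEM with 10% heat-inactivated FBS, penicillin and streptomycin at 37 °C under 5% CO2. They were seeded at 5×10^4 cells/well and treated 24 h later. Samples were dissolved in DMSO and diluted in medium (final DMSO <0.1%) for 24 h. MTT (0.5 mg/mL) was added for 4 h at 37 °C and A490 read. Inhibition = (1 − OD sample/OD control)×100, in triplicate.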

[6] = test system: HepG2; assay: Cytotoxicity against human HepG2 cells assessed as inhibition of cell proliferation at 100 ug/ml after 24 hrs by MTT assay relative to control; assay type: functional; procedure, shortened: as §2
[7] = test system: Bel-7402; assay: Cytotoxicity against human Bel7402 cells assessed as inhibition of cell proliferation at 100 ug/ml after 24 hrs by MTT assay relative to control; assay type: functional; conditions: for inhibition at 100 µg/mL: Bel-7402, 24 h; procedure, shortened: as §1
[8] = test system: MCF7; assay: Cytotoxicity against human MCF7 cells assessed as inhibition of cell proliferation at 100 ug/ml after 24 hrs by MTT assay relative to control; assay type: functional; procedure, shortened: as §2
[9] = test system: MCF7; assay: Induction of morphological changes in human MCF7 cells after 24 hrs by phase contrast microscopic method; assay type: functional, cell-based
Procedure, shortened: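 MCF-7 cells were kept in DMEM with 10% heat-inactivated FBS at 37 °C, 5% CO2, exposed to compound for 24 h, then examined for morphological changes by phase-contrast microscopy.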

Compound | Activity [1] | Activity [2] | Activity [3] | Activity [4] | inhibition [5] | inhibition [6] | inhibition [7] | inhibition [8] | inhibition at 100 µg/mL [7] | inhibition at 100 µg/mL ([5]; A549, 24 h) | inhibition at 100 µg/mL ([6]; HepG2, 24 h) | IC50 ([1]; Bel-7402, 24 h) | Activity [9] | IC50 ([2]; MCF7, 24 h) | inhibition at 100 µg/mL ([8]; MCF7, 24 h) | IC50 ([3]; A549, 24 h) | IC50 ([4]; HepG2, 24 h)
CC[C@H](CC[C@@H](C)[C@H]1CC[C@H]2[C@@H]3CC=C4C[C@@H](O[C@@H]5O[C@H](CO)[C@@H](O)[C@H](O)[C@H]5O)CC[C@]4(C)[C@H]3CC[C@]12C)C(C)C | Dose-dependent effect | Dose-dependent effect | Dose-dependent effect | Dose-dependent effect | – | – | – | – | – | – | – | – | – | – | – | – | –
C[C@@]12CCC[C@@](C)(C(=O)O)[C@H]1CC[C@@]13C[C@@H](CC[C@H]12)[C@](O)(CO)C3 | Dose-dependent effect | Dose-dependent effect | Dose-dependent effect | Dose-dependent effect | – | – | – | – | – | – | – | – | – | – | – | – | –
O=c1[nH]cc(F)c(=O)[nH]1 | – | – | – | – | Active | Active | Active | Active | – | – | – | – | – | – | – | – | –
CC1(C)CC[C@]2(C(=O)O)CC[C@]3(C)C(=CC[C@@H]4[C@@]5(C)CC[C@H](O)C(C)(C)[C@@H]5CC[C@]43C)[C@@H]2C1 [OLEANOLIC_ACID] | Dose-dependent effect | Dose-dependent effect | Dose-dependent effect | Dose-dependent effect | – | – | – | – | 55.2% | – | – | – | – | – | – | – | –
C[C@@H]1CC[C@]2(C(=O)O)CC[C@]3(C)C(=CC[C@@H]4[C@@]5(C)C[C@@H](O)[C@H](O)C(C)(C)[C@@H]5CC[C@]43C)[C@@H]2[C@]1(C)O [TOMENTIC ACID] | Dose-dependent effect | Dose-dependent effect | Dose-dependent effect | Dose-dependent effect | – | – | – | – | 80.2% | 72.4% | 82.8% | 54.2 mg/L (≈ 111 µM) | Active | 24.2 mg/L (≈ 49.6 µM) | 91.8% | 62.4 mg/L (≈ 128 µM) | 40.6 mg/L (≈ 83 µM)
